Results taken from ChEMBL document CHEMBL4052586, “Design of Potent and Selective Cathepsin G Inhibitors Based on the Sunflower Trypsin Inhibitor-1 Scaffold” (J Med Chem, 2017).
Active and inactive are the calls of the source. No cut-off for these calls is given here. Positions of bridges follow the written chain, without caps; N, C: chain ends. Non-standard residues stand in square brackets, D forms with d. Residues, ends and D or L forms follow the SMILES beside them. ξ: configuration not given here. Phe(4-guanidino) = N=C(N)Nc1ccc(C[C@H](N)C(=O)O)cc1; ξNle = CCCCC(N)C(=O)O

Experiments:
Homo sapiens [1] = organism: Homo sapiens; assay: Selectivity ratio of Ki for human neutrophil elastase to Ki for human cathepsin G
Procedure, shortened: (§1)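 Each Ki was determined after 30 min room-temperature protease–inhibitor equilibration, with chromogenic (405 nm) or fluorogenic (360/460 nm) substrate readout in Tris/NaCl buffer pH 8.0. Morrison Ki was fitted by non-linear regression, three independent triplicate experiments, and the off-target Ki was divided by the cathepsin G Ki.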

Homo sapiens [2] = organism: Homo sapiens; assay: Selectivity ratio of Ki for human PR3 to Ki for human cathepsin G; procedure, shortened: as §1
Myeloblastin = target: T1, Myeloblastin (Homo sapiens, UniProt P24158); assay: Inhibition of human PR3 using Suc(OMe)-AAPV-MCA as substrate after 30 mins
T1 sequence (P24158 whole entry): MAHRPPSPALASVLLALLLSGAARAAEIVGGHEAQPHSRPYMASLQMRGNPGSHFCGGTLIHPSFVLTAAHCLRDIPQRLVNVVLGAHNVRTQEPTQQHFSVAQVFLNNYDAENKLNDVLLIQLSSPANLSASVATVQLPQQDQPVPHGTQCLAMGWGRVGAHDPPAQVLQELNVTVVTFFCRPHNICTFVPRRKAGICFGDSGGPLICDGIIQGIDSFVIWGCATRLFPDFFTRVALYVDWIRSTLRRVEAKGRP
Procedure, shortened: (§2)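 Protease and inhibitor equilibrated 30 min at room temperature, then MCA substrate added in assay buffer (0.15 M NaCl, 0.1 M Tris·HCl pH 8.0, 0.005% Triton X-100). Fluorescence was read at ex 360/em 460 nm over 10 min. Morrison Ki was fitted by non-linear regression from three independent triplicate experiments.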

Neutrophil elastase = target: T2, Neutrophil elastase (Homo sapiens, UniProt P08246); assay: Inhibition of human neutrophil elastase using Suc(OMe)-AAPV-pNA as substrate after 30 mins
T2 sequence (P08246 whole entry): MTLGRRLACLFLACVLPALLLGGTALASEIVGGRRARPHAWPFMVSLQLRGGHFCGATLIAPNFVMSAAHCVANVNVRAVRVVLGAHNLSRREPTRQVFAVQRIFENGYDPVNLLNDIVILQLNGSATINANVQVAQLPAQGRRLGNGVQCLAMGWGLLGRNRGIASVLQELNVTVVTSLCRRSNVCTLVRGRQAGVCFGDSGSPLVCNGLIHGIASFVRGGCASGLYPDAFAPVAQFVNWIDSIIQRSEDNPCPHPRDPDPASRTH
Procedure, shortened: (§3)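 Inhibitor and protease were preincubated 30 min at room temperature. pNA substrate release was read at 405 nm for 5 min in 0.15 M NaCl, 0.1 M Tris·HCl pH 8.0, 0.005% Triton X-100, with 10% acetonitrile. Morrison Ki was obtained by non-linear regression from three independent triplicate experiments.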

[3] = target: T3, Myeloblastin (Homo sapiens) (UniProt P24158); assay: Inhibition of human PR3 at 10000 nM using Suc(OMe)-AAPV-MCA as substrate after 30 mins relative to control
T3 sequence (whole entry): T1 sequence (P24158 whole entry)

Cathepsin G = target: T4, Cathepsin G (Homo sapiens, UniProt P08311); assay: Inhibition of human cathepsin G using Suc-AAPF-MCA as substrate after 30 mins
T4 sequence (P08311 whole entry): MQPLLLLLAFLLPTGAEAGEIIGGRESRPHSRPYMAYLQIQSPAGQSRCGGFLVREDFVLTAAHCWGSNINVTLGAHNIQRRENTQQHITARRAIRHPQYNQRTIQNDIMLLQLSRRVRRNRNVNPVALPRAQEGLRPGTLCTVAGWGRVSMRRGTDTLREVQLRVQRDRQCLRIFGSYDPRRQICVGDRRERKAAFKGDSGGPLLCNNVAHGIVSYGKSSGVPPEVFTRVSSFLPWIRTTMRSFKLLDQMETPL

Homo sapiens [4] = organism: Homo sapiens; assay: Selectivity ratio of Ki for recombinant KLK7 (unknown origin) to Ki for human cathepsin G; procedure, shortened: as §1
[5] = Inhibition of bovine chymotrypsin using Suc(OMe)-AAPV-MCA as substrate after 30 mins; design: species or system Bos taurus; procedure, shortened: as §2
[6] = Selectivity ratio of Ki for bovine chymotrypsin to Ki for human cathepsin G; procedure, shortened: as §1
Kallikrein-7 = Kallikrein-7 (Homo sapiens, UniProt P49862); assay: Inhibition of recombinant KLK7 (unknown origin) expressed in zymogen form in Pichia pastorisstrain X-33 using KHLY-pNA as substrate after 30 mins
Sequence of Kallikrein-7 (P49862 whole entry): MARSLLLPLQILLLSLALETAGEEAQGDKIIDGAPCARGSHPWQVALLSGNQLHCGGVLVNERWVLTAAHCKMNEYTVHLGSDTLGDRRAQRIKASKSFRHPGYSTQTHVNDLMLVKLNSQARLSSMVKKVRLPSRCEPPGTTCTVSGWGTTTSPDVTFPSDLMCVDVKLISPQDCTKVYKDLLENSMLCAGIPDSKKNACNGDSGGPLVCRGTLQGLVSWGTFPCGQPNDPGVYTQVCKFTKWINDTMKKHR
Procedure, shortened: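 Pro-KLK7 from Pichia supernatant was cation-exchange purified, activated with enterokinase (37°C, 2 h), repurified, and active-site titrated with α1-antitrypsin. After 30 min room-temperature equilibration with inhibitor, pNA hydrolysis was followed at 405 nm for 5 min in Tris/NaCl/Triton buffer pH 8.0 with 10% acetonitrile. Morrison Ki came from three independent triplicate runs.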

[7] = Inhibition of bovine trypsin using Tos-GPR-AMC as substrate preincubated for 30 mins followed by substrate addition
Chymase = target: T5, Chymase (Rattus norvegicus, UniProt P50339); assay: Inhibition of rat mast cell chymase using Suc-AAPF-pNA as substrate after 30 mins; procedure, shortened: as §3
T5 sequence (P50339 whole entry): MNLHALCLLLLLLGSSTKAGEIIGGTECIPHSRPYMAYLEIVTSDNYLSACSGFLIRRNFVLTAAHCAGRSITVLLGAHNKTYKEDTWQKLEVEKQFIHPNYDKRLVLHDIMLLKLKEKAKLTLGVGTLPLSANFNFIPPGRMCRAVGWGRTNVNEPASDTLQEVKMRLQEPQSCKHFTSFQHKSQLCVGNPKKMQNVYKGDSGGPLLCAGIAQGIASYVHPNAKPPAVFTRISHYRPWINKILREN

[8] = Selectivity ratio of Ki for rat mast cell chymase to Ki for human cathepsin G; procedure, shortened: as §1
[9] = Selectivity ratio of Ki for bovine trypsin to Ki for human cathepsin G; procedure, shortened: as §1
Prothrombin [10] = target: T6, Prothrombin (Homo sapiens, UniProt P00734); assay: Inhibition of human alpha-thrombin using Glt-Gly-Arg-MCA as substrate after 30 mins; procedure, shortened: as §2
[11] = Inhibition of bovine trypsin using Boc-QAR-MCA as substrate after 30 mins; design: species or system Bos taurus; procedure, shortened: as §2
Plasminogen [12] = target: T7, Plasminogen (Homo sapiens, UniProt P00747); assay: Inhibition of human plasmin using Ac-RM(O2)YRpNA as substrate after 30 mins; procedure, shortened: as §3
T7 sequence (P00747 97-580 limits assumed): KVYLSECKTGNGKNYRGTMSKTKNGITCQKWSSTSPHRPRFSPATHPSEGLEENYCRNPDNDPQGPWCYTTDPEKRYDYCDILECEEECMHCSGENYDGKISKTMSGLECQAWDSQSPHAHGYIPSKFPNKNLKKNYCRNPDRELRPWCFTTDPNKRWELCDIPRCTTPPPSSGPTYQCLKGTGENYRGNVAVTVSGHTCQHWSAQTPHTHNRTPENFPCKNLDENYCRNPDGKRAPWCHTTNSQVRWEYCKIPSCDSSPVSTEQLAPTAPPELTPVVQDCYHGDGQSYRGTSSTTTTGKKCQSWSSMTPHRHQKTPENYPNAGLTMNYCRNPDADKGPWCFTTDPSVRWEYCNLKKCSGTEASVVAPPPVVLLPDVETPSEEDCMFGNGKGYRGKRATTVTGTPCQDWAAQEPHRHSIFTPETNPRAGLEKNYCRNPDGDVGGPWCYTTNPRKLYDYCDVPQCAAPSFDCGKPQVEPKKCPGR
T7 sequence (P00747 581-810 limits assumed): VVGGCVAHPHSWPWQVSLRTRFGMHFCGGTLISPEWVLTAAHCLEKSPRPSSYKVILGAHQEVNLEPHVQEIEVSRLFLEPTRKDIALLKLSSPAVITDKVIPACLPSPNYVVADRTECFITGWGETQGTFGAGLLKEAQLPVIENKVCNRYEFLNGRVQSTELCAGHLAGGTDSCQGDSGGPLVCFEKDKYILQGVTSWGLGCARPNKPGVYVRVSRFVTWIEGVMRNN

Homo sapiens [13] = organism: Homo sapiens; assay: Selectivity ratio of Ki for human plasmin to Ki for human cathepsin G; procedure, shortened: as §1
Homo sapiens [14] = organism: Homo sapiens; assay: Selectivity ratio of Ki for human alpha-thrombin to Ki for human cathepsin G; procedure, shortened: as §1
Bos taurus = organism: Bos taurus; assay: Inhibition of bovine chymotrypsin at 10000 nM using Suc(OMe)-AAPV-MCA as substrate after 30 mins relative to control
[15] = target: T8, Cathepsin G (Homo sapiens) (UniProt P08311); assay: Inhibition of human cathepsin G assessed as decrease in angiotensin-2 generation from angiotensin-1 at 100 nM after 1.5 to 3 hrs by RP-UPLC/mass spectroscopic method; conditions: in the assay text read “1.5 to 5 hrs” for “1.5 to 3 hrs”
T8 sequence (whole entry): T4 sequence (P08311 whole entry)
Procedure, shortened: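 Cathepsin G (10 nM) was incubated with angiotensin I (10 µM) in assay buffer, with or without inhibitor at 100 nM. Aliquots were taken at 1.5, 3 and 5 h and quenched with 2% TFA. Angiotensin I cleavage and angiotensin II formation were analysed by RP-UPLC and electrospray mass spectrometry.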

Plasminogen [16] = target: T7, Plasminogen; assay: Inhibition of human plasmin at 10000 nM using Ac-RM(O2)YRpNA as substrate after 30 mins
Prothrombin [17] = target: T6, Prothrombin; assay: Inhibition of human alpha-thrombin at 10000 nM using Glt-Gly-Arg-MCA as substrate after 30 mins

Compound	Ratio Ki (Homo sapiens [1])	Ratio Ki (Homo sapiens [2])	Ki (Myeloblastin)	Ki (Neutrophil elastase)	inhibition [3]	Ki (Cathepsin G)	Ratio Ki (Homo sapiens [4])	Ki [5]	Ratio Ki [6]	Ki (Kallikrein-7)	Ki (Chymase)	Ratio Ki [8]	other results
CCCCC1NC(=O)[C@@H]2CSSC[C@H](NC(=O)[C@H]([C@@H](C)CC)NC(=O)[C@@H]3CCCN3C(=O)[C@@H]3CCCN3C(=O)[C@H]([C@@H](C)CC)NC(=O)[C@H](CO)NC(=O)[C@H](Cc3ccccc3)NC1=O)C(=O)N[C@@H](Cc1ccccc1)C(=O)N1CCC[C@H]1C(=O)N[C@@H](CC(N)=O)C(=O)NCC(=O)N[C@@H]([C@@H](C)O)C(=O)N2 (stereo partly drawn) (cyclo(CFPNGTC[ξNle]FSIPPI); disulfide 1-7)	13000	> 11000	> 10000 nM	12000 nM	< 20%	0.89 nM	78	1.9 nM	2.1	69 nM	–	–	–
CC[C@H](C)[C@@H]1NC(=O)[C@@H]2CCCN2C(=O)[C@@H]2CCCN2C(=O)[C@H](CC(=O)O)NC(=O)[C@H](CO)NC(=O)[C@H](CCCNC(=N)N)NC(=O)[C@H]([C@@H](C)O)NC(=O)[C@@H]2CSSC[C@H](NC1=O)C(=O)N[C@@H](CC(N)=O)C(=O)N1CCC[C@H]1C(=O)N[C@@H](CC(N)=O)C(=O)NCC(=O)N[C@@H]([C@@H](C)O)C(=O)N2 (cyclo(CNPNGTCTRSDPPI); disulfide 1-7)	–	–	–	–	–	12 nM	–	–	–	–	–	–	–
CC[C@H](C)[C@@H]1NC(=O)[C@@H]2CCCN2C(=O)[C@@H]2CCCN2C(=O)[C@H]([C@@H](C)CC)NC(=O)[C@H](CO)NC(=O)[C@H](CCCNC(=N)N)NC(=O)[C@H]([C@@H](C)O)NC(=O)[C@@H]2CSSC[C@H](NC1=O)C(=O)N[C@@H](CC(N)=O)C(=O)N1CCC[C@H]1C(=O)N[C@@H](CC(N)=O)C(=O)NCC(=O)N[C@@H]([C@@H](C)O)C(=O)N2 (cyclo(CNPNGTCTRSIPPI); disulfide 1-7)	–	–	–	–	–	490 nM	–	–	–	–	–	–	–
CC[C@H](C)[C@@H]1NC(=O)[C@@H]2CCCN2C(=O)[C@@H]2CCCN2C(=O)[C@H]([C@@H](C)CC)NC(=O)[C@H](CO)NC(=O)[C@H](CCCCN)NC(=O)[C@H]([C@@H](C)O)NC(=O)[C@@H]2CSSC[C@H](NC1=O)C(=O)N[C@@H](Cc1ccccc1)C(=O)N1CCC[C@H]1C(=O)N[C@@H](CC(=O)O)C(=O)NCC(=O)N[C@@H](CCCNC(=N)N)C(=O)N2	–	–	–	–	–	730 nM	–	–	–	–	–	–	Ki [7]: 0.0017 nM
CCCCC1NC(=O)[C@@H]2CSSC[C@H](NC(=O)[C@H]([C@@H](C)CC)NC(=O)[C@@H]3CCCN3C(=O)[C@@H]3CCCN3C(=O)[C@H](CC(=O)O)NC(=O)[C@H](CO)NC(=O)[C@H](Cc3ccccc3)NC1=O)C(=O)N[C@@H](Cc1ccccc1)C(=O)N1CCC[C@H]1C(=O)N[C@@H](CC(N)=O)C(=O)NCC(=O)N[C@@H]([C@@H](C)O)C(=O)N2 (stereo partly drawn) (cyclo(CFPNGTC[ξNle]FSDPPI); disulfide 1-7)	5200	> 5900	> 10000 nM	8900 nM	< 20%	1.7 nM	76	140 nM	83	130 nM	7.7 nM	4.5	–
CCCCC1NC(=O)[C@@H]2CSSC[C@H](NC(=O)[C@H]([C@@H](C)CC)NC(=O)[C@@H]3CCCN3C(=O)[C@@H]3CCCN3C(=O)[C@H](CC(=O)O)NC(=O)[C@H](CO)NC(=O)[C@H](Cc3ccc(NC(=N)N)cc3)NC1=O)C(=O)N[C@@H](Cc1ccccc1)C(=O)N1CCC[C@H]1C(=O)N[C@@H](CC(N)=O)C(=O)NCC(=O)N[C@@H]([C@@H](C)O)C(=O)N2 (stereo partly drawn) (cyclo(CFPNGTC[ξNle][Phe(4-guanidino)]SDPPI); disulfide 1-7)	27000	> 6300	> 10000 nM	43000 nM	< 20%	1.6 nM	460	> 10000 nM	> 6300	740 nM	19600 nM	12000	Ratio Ki [9]: 360; Ki (Prothrombin [10]): > 10000 nM; Ki [11]: 580 nM; Ki (Plasminogen [12]): > 10000 nM; Ratio Ki (Homo sapiens [13]): > 6300; Ratio Ki (Homo sapiens [14]): > 6300; inhibition (Bos taurus): < 20%; inhibition [15]: Active; inhibition (Plasminogen [16]): < 20%; inhibition (Prothrombin [17]): < 20%
